Source: PubChem BioAssay
The source made the active and inactive calls.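 How the source made its calls, unless noted: active means potentiation averaged over duplicate wells exceeding buffer-only control mean by more than 3 SD; inactive means the rest.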

test system: not listed separately; test: nonspecific flux increase, KCNQ1-free cells – parental CHO cells, counter-screen for KCNQ1 potentiator project (AID 493006;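 active means duplicate-averaged activation above buffer control mean plus 5 SD of those controls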;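 on activation: fluorescence ratio of max minus min over baseline after K+ and Tl+ depolarization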); conditions: parental CHO-K1 cells, FluxOR thallium flux, at 10 µM; hits give high values
How it was run: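 Benchmarks – buffer and R-L3 controls · Assay system – untransfected host CHO-K1 cells with FluxOR thallium dye · Measure – fluorescence change ratio scaled 0% buffer, 100% R-L3 · Technique – kinetic thallium-flux fluorescence · Timing – overnight 37 °C plating, 90 min RT dye, 20 min compound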

| SMILES | outcome | activation |
| --- | --- | --- |
| CCCn1c(SCC(=O)Nc2cccc(NC(C)=O)c2)nnc1C(C)C | inactive |  |
| CSc1cccc(NC(=O)CN2C(=O)c3ccccc3S2(=O)=O)c1 | inactive |  |
| COC(=O)C1CCN(C(=O)Nc2ccc(OC)cc2)CC1 |  | 144% (active) |
| CC(=O)n1cc(N(C(=O)CCl)c2ccc(C)cc2)c2ccccc21 | inactive |  |
| Cn1c(=O)c2c(ncn2CC(=O)OCC(=O)Nc2cc(Cl)ccc2Cl)n(C)c1=O | inactive |  |
| CCOC(=O)C1CCN(C(=O)COC(=O)c2cc(-c3cccs3)nn2-c2ccccc2)CC1 | inactive |  |
| Cc1cc(N2CCOCC2)nc(SCC(=O)c2ccc(Cl)cc2)n1 | inactive |  |
| CCOc1cc(S(=O)(=O)Nc2ccc(Cl)cn2)ccc1Cl | inactive |  |
| Cc1cc(OC(=O)c2cc(Cl)ccc2Cl)c([N+](=O)[O-])c(=O)[nH]1 | inactive |  |
| S=c1[nH]c2ccccc2c2ccccc12 |  | 148% (active) |
| O=C(N1CCOCC1)N1CCC(n2nnc3ccccc32)CC1 | inactive |  |
| COC(=O)c1ccc(CNC(=O)CSc2nc3sc(C)c(C)c3c(=O)n2C)o1 |  | 268% (active) |
| Cc1ccc(CCNC(=O)C2CC(c3cccc(F)c3)=NO2)cc1 (stereo not given) | inactive |  |
| CC1CN(C(=O)C2CC(=O)N(c3ccc(Cl)cc3)C2)CC(C)O1 (stereo not given) | inactive |  |
| CCCCn1c(=O)[nH]c(=O)c2c1nc(Cn1ncc(Cl)c(Cl)c1=O)n2CCC | inactive |  |
| O=C(NC(=S)Nc1ccc(Br)cn1)c1cccs1 | inactive |  |
| S=C(NN=C1CCCCCC1)Nc1ccc(Cl)cc1 | inactive |  |
| COC(=O)c1ccc(CSc2nnc(SCc3ccc(C(=O)OC)o3)s2)o1 | inactive |  |
| CCc1ccc(NC(=O)C2CCN(C(=O)[C@@H]3Cc4ccccc4CN3)CC2)cc1 | inactive |  |
| CN(C(=S)NC(=O)c1ccc(F)cc1)C1CCCCC1 |  | 154% (active) |

| SMILES | outcome | activation |
| --- | --- | --- |
| CNCCC=C1c2ccccc2CCc2ccccc21 |  | 150% (active) |
| Cc1ccc(C)c(NC(=S)NNC(=O)c2csc(C(C)C)c2)c1 |  | 162% (active) |
| N#Cc1ccc2ccn(CC(=O)NCc3ccccc3)c2c1 | inactive |  |
| COc1cc2c(cc1NC(=O)CSc1nnc(COc3ccc(Cl)cc3)n1C)oc1ccccc12 | inactive |  |
| O=C(CSc1nc(-c2ccccc2)cs1)N1CCc2ccccc21 | inactive |  |
| COc1cccc2c1C(=O)C=C(C)C2=O | inactive |  |
| CC(CNC(=O)COc1ccccc1)OC(=O)Nc1ccc(Cl)c(Cl)c1 (stereo not given) | inactive |  |
| CC(C)COc1ccc(-c2nn(-c3ccccc3)cc2/C=C2/SC(=S)N(CC(=O)O)C2=O)cc1 | inactive |  |
| Cc1ccc(O)c(NC(=S)NC(=O)Cc2ccc(Cl)cc2)c1 | inactive |  |
| CN(Cc1cccnc1)C(=O)Cc1ccc(NS(=O)(=O)c2cccc(C(F)(F)F)c2)cc1 | inactive |  |
| Cc1cccc(N(CC(=O)NC2CCCC2)C(=O)c2csnn2)c1C | inactive |  |
| Cc1ccc(-n2c(-c3ccc(Cl)cc3)n[nH]c2=S)c(C)c1 | inactive |  |
| O=C(CCSc1ccccc1)Nc1ccc(S(=O)(=O)Nc2ncccn2)cc1 | inactive |  |
| COCC(=O)NC1CC2CCC(C1)N2C(=S)Nc1ccccc1C(=O)OC (stereo not given) | inactive |  |
| Cc1ccc(NC(=O)Cn2nc(C)c3ccccc3c2=O)c(C)c1 | inactive |  |
| CCCCNC(=O)CNC(=O)c1nn(-c2ccc(OC)cc2OC)c(=O)c2ccccc12 | inactive |  |
| COc1ccc(O)c(C(=O)c2cnn(-c3ccc(Cl)cc3)c2)c1 | inactive |  |
| COC(=O)c1cc(-c2cc(OC)ccc2OC)nc2c1c(=O)n(C)c(=O)n2Cc1ccccc1 | inactive |  |
| O=C(NC(=S)Nc1nc2c(s1)CCCC2)c1ccc(C(=O)c2ccccc2)cc1 |  | 138% (active) |
| Cc1ccc(Nc2c(-c3ccc(C)o3)nc3cnccn23)cc1 | inactive |  |

target: Potassium voltage-gated channel subfamily KQT member 1 (Homo sapiens) (UniProt P51787); test: enhancement of KCNQ1 channel thallium flux – FluxOR thallium flux, CHO cells, duplicates, confirmation (AID 493007); conditions: KCNQ1 cell line, FluxOR thallium flux fluorescence, at 10 µM; hits give high values, % of reference activator effect, buffer zero;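 on outcome: cells depolarized by a potassium plus thallium sulfate stimulus after compound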
How it was run: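 Material: CHO cells stably expressing the KCNQ1 potassium channel / Times: dye 90 min then compound 20 min, both at room temperature / Detection: kinetic thallium influx fluorescence with FluxOR dye, 10 s baseline, 110 s post-stimulus / Benchmarks: buffer-only wells as 0% and R-L3 activator as 100% / Replicates: each compound tested in duplicate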

Sequence of Potassium voltage-gated channel subfamily KQT member 1 (Homo sapiens) (P51787 whole entry, looked up): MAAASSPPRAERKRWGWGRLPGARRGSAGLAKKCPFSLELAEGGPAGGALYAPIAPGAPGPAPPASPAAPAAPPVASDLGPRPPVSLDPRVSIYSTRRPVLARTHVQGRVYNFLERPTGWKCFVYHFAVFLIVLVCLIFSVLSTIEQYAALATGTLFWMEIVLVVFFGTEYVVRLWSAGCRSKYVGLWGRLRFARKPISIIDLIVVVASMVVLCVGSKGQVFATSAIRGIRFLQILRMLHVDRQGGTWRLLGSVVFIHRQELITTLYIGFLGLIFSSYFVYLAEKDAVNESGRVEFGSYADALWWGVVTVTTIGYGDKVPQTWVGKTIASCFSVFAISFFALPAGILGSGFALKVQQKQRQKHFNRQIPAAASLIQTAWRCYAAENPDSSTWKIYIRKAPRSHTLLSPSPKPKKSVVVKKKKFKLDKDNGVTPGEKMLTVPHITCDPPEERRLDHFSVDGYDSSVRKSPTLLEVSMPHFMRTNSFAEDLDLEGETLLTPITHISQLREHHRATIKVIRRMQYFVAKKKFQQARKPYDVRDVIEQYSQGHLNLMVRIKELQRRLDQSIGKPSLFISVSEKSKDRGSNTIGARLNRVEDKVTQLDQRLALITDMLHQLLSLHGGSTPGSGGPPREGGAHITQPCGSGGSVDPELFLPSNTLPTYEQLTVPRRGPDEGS

| SMILES | outcome | potentiation |
| --- | --- | --- |
| CCCn1c(SCC(=O)Nc2cccc(NC(C)=O)c2)nnc1C(C)C | inactive |  |
| CSc1cccc(NC(=O)CN2C(=O)c3ccccc3S2(=O)=O)c1 | inactive |  |
| COC(=O)C1CCN(C(=O)Nc2ccc(OC)cc2)CC1 |  | 33% (active) |
| CC(=O)n1cc(N(C(=O)CCl)c2ccc(C)cc2)c2ccccc21 | inactive |  |
| Cn1c(=O)c2c(ncn2CC(=O)OCC(=O)Nc2cc(Cl)ccc2Cl)n(C)c1=O | inactive |  |
| CCOC(=O)C1CCN(C(=O)COC(=O)c2cc(-c3cccs3)nn2-c2ccccc2)CC1 | inactive |  |
| Cc1cc(N2CCOCC2)nc(SCC(=O)c2ccc(Cl)cc2)n1 | inactive |  |
| CCOc1cc(S(=O)(=O)Nc2ccc(Cl)cn2)ccc1Cl | inactive |  |
| Cc1cc(OC(=O)c2cc(Cl)ccc2Cl)c([N+](=O)[O-])c(=O)[nH]1 | inactive |  |
| S=c1[nH]c2ccccc2c2ccccc12 | inactive |  |
| O=C(N1CCOCC1)N1CCC(n2nnc3ccccc32)CC1 | inactive |  |
| COC(=O)c1ccc(CNC(=O)CSc2nc3sc(C)c(C)c3c(=O)n2C)o1 |  | 89.5% (active) |
| Cc1ccc(CCNC(=O)C2CC(c3cccc(F)c3)=NO2)cc1 (stereo not given) | inactive |  |
| CC1CN(C(=O)C2CC(=O)N(c3ccc(Cl)cc3)C2)CC(C)O1 (stereo not given) | inactive |  |
| CCCCn1c(=O)[nH]c(=O)c2c1nc(Cn1ncc(Cl)c(Cl)c1=O)n2CCC | inactive |  |
| O=C(NC(=S)Nc1ccc(Br)cn1)c1cccs1 | inactive |  |
| S=C(NN=C1CCCCCC1)Nc1ccc(Cl)cc1 | inactive |  |
| COC(=O)c1ccc(CSc2nnc(SCc3ccc(C(=O)OC)o3)s2)o1 | inactive |  |
| CCc1ccc(NC(=O)C2CCN(C(=O)[C@@H]3Cc4ccccc4CN3)CC2)cc1 | inactive |  |
| CN(C(=S)NC(=O)c1ccc(F)cc1)C1CCCCC1 |  | 31.5% (active) |

| SMILES | outcome | potentiation |
| --- | --- | --- |
| CNCCC=C1c2ccccc2CCc2ccccc21 |  | 76% (active) |
| Cc1ccc(C)c(NC(=S)NNC(=O)c2csc(C(C)C)c2)c1 |  | 55.5% (active) |
| N#Cc1ccc2ccn(CC(=O)NCc3ccccc3)c2c1 | inactive |  |
| COc1cc2c(cc1NC(=O)CSc1nnc(COc3ccc(Cl)cc3)n1C)oc1ccccc12 |  | 49.5% (active) |
| O=C(CSc1nc(-c2ccccc2)cs1)N1CCc2ccccc21 | inactive |  |
| COc1cccc2c1C(=O)C=C(C)C2=O | inactive |  |
| CC(CNC(=O)COc1ccccc1)OC(=O)Nc1ccc(Cl)c(Cl)c1 (stereo not given) | inactive |  |
| CC(C)COc1ccc(-c2nn(-c3ccccc3)cc2/C=C2/SC(=S)N(CC(=O)O)C2=O)cc1 | inactive |  |
| Cc1ccc(O)c(NC(=S)NC(=O)Cc2ccc(Cl)cc2)c1 |  | 38% (active) |
| CN(Cc1cccnc1)C(=O)Cc1ccc(NS(=O)(=O)c2cccc(C(F)(F)F)c2)cc1 | inactive |  |
| Cc1cccc(N(CC(=O)NC2CCCC2)C(=O)c2csnn2)c1C | inactive |  |
| Cc1ccc(-n2c(-c3ccc(Cl)cc3)n[nH]c2=S)c(C)c1 | inactive |  |
| O=C(CCSc1ccccc1)Nc1ccc(S(=O)(=O)Nc2ncccn2)cc1 | inactive |  |
| COCC(=O)NC1CC2CCC(C1)N2C(=S)Nc1ccccc1C(=O)OC (stereo not given) | inactive |  |
| Cc1ccc(NC(=O)Cn2nc(C)c3ccccc3c2=O)c(C)c1 | inactive |  |
| CCCCNC(=O)CNC(=O)c1nn(-c2ccc(OC)cc2OC)c(=O)c2ccccc12 | inactive |  |
| COc1ccc(O)c(C(=O)c2cnn(-c3ccc(Cl)cc3)c2)c1 | inactive |  |
| COC(=O)c1cc(-c2cc(OC)ccc2OC)nc2c1c(=O)n(C)c(=O)n2Cc1ccccc1 | inactive |  |
| O=C(NC(=S)Nc1nc2c(s1)CCCC2)c1ccc(C(=O)c2ccccc2)cc1 |  | 30% (active) |
| Cc1ccc(Nc2c(-c3ccc(C)o3)nc3cnccn23)cc1 | inactive |  |
